Legend:
recombinant DGKα [1] = molecular target: T1, recombinant DGKα (Rattus norvegicus, UniProt P51556); test: DAG phosphorylation substrate assay; format: biochemical; details: DGKα-overexpressed HEK293T soluble proteomes
How it was run: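 IC50 derived from a dose–response curve of DAG phosphorylation by recombinant DGKα across a range of test compound concentrations. Data are means ± standard error of the mean of two biological replicates, and a 95% confidence interval is given for the IC50.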

BRAF = BRAF (Homo sapiens, UniProt P15056); test: LC–MS quantitative chemical proteomic assay; format: binding; details: ATP 1 mM
HSP70-1A/B = HSP70-1A/B (Homo sapiens, UniProt P0DMV8); test: LC–MS quantitative chemical proteomic assay; format: binding; details: ATP 1 mM
recombinant DGKα [2] = molecular target: T1, recombinant DGKα; test: LC–MS quantitative chemical proteomic assay; format: binding

T1 sequence (P51556 whole entry): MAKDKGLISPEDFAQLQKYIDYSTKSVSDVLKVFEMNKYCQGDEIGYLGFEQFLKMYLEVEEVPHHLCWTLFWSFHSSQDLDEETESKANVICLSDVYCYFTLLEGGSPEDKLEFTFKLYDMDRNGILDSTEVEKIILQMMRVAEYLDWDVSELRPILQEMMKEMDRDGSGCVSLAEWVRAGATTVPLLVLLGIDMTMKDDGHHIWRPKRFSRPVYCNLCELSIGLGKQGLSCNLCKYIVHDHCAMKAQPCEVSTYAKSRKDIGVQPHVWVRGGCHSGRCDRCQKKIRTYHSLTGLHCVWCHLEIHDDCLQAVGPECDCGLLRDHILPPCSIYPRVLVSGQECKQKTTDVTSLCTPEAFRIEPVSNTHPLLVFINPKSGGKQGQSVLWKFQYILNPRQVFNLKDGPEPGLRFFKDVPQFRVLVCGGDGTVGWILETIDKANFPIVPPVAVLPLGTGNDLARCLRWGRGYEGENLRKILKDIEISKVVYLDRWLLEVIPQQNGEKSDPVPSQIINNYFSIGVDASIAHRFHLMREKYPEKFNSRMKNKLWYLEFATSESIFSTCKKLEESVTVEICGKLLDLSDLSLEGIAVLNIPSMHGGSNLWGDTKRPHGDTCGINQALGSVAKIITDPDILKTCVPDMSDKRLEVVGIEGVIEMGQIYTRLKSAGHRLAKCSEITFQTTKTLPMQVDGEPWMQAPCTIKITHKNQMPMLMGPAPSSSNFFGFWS
HSP70-1A/B, sequence (P0DMV8 whole entry): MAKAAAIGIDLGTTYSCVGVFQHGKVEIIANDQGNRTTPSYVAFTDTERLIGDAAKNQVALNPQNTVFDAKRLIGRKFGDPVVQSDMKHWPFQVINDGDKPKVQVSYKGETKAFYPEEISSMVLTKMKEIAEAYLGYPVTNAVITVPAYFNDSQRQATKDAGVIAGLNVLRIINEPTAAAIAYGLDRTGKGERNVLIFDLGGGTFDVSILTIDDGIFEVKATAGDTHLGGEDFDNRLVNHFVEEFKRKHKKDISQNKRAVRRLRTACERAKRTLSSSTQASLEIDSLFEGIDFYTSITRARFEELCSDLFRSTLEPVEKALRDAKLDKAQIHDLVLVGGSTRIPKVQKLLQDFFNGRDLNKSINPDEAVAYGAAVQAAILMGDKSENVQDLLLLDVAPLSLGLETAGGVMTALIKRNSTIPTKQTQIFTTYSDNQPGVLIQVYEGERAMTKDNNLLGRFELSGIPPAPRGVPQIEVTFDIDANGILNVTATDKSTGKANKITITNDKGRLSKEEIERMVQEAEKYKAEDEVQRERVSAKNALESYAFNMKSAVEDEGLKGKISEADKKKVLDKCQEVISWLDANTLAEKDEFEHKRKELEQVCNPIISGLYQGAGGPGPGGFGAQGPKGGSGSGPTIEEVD
BRAF, sequence (P15056 whole entry): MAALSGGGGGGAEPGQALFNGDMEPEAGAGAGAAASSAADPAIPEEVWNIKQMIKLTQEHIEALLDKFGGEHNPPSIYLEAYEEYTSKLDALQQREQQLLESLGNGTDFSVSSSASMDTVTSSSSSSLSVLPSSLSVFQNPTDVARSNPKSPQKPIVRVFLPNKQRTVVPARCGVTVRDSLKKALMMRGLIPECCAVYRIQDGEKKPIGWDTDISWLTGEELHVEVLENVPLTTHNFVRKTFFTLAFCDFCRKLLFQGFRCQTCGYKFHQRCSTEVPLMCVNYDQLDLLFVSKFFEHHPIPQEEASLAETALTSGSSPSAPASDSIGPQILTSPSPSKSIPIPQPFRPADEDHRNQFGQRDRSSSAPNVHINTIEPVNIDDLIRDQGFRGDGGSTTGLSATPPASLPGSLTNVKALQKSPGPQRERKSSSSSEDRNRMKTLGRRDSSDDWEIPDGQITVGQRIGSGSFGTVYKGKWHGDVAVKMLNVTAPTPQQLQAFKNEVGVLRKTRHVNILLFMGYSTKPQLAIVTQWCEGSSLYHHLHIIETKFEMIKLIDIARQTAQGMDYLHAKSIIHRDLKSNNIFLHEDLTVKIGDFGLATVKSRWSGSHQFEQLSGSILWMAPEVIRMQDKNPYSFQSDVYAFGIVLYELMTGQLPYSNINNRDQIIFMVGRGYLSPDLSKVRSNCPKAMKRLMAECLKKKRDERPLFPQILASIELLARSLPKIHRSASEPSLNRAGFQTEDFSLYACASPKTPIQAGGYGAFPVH

Row | SMILES | blockade of recombinant DGKα catalytic activity (recombinant DGKα [1]) | SILAC ratio (SR), BRAF (BRAF) | SILAC ratio (SR), HSP70-1A K56/HSP70-1B K56 (HSP70-1A/B) | blockade of probe labeling at primary ATP-binding sites (DAGKc/DAGKa) (recombinant DGKα [2]; RLM001 10 mM, ATP 1 mM) | SILAC ratio (SR), C1-binding site (recombinant DGKα [2]; free ATP (1 mM))
1 | Cc1nc2sccn2c(=O)c1CCN1CCC(=C(c2ccccc2)c2ccc(F)cc2)CC1 [R59022] | blockade of catalytic activity |  |  |  | 
2 | Cc1nc2sccn2c(=O)c1CCN1CCC(=C(c2ccc(F)cc2)c2ccc(F)cc2)CC1 [ritanserin] | blockade of catalytic activity |  |  |  | 
3 | Nc1ncnc2c1ncn2[C@@H]1O[C@H](COP(=O)(O)OP(=O)(O)OP(=O)(O)O)[C@@H](O)[C@H]1O [ATP] |  | > 5 | > 5 | near-complete blockade of probe labeling | ~ 2

From publication PMC5771882 (Biochemistry, 2017)
